Results: publication PMC9616052 (Archiv der Pharmazie, 2022)
Where two headings read alike, the source gives them in different places. Where a SMILES comes first, the peptide text is derived from it.

What was measured:
Assay type in all cases: biochemical
[1] = target: T1, caspase-3 (Casp3) (Homo sapiens, UniProt P42574); assay: Fluorometric enzyme inhibition assay, Casp3; conditions: SEM
T1 sequence (P42574 29-175 limits assumed): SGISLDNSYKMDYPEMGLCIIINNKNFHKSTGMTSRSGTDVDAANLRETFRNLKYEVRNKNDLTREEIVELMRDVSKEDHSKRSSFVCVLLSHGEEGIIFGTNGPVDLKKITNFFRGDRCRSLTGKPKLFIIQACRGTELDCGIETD
T1 sequence (P42574 176-277 limits assumed): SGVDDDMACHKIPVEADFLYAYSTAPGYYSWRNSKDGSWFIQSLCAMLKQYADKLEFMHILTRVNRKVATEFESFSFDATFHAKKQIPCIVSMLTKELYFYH
Procedure, shortened: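 Recombinant Casp3 produced in house, 2 nM/well, in 100 mM HEPES pH 7.0, 150 mM NaCl, 0.1% CHAPS, 1.5% sucrose, 10 mM DTT. Preincubated with DMSO-diluted test compound 5 min, 37 °C. AcDEVD-AFC (Km 7.6 μM) at 5 μM (384-well, duplicate) or 10 μM (96-well, triplicate). Fluorescence ex 400/em 505 nm at 37 °C, 40 min reading. Four-parameter IC50 converted to Ki via Cheng–Prusoff.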

[2] = target: T2, caspase-2 (Casp2) (Homo sapiens, UniProt P42575); assay: Fluorometric enzyme inhibition assay, Casp2
T2 sequence (P42575 170-333 limits assumed): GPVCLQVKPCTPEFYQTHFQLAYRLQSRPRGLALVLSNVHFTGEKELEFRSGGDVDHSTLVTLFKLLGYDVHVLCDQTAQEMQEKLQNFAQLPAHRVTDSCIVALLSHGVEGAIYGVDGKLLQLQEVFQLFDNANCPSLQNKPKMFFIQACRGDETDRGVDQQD
T2 sequence (P42575 348-452 limits assumed): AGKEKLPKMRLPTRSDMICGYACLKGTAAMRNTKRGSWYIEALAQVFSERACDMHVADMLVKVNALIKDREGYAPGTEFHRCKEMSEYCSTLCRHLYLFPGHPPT
Procedure, shortened: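 In-house recombinant Casp2 in 100 mM MES pH 6.5, 150 mM NaCl, 0.1% CHAPS, 1.5% sucrose, 10 mM DTT. […] 384-well: 20 nM enzyme, 10 μM substrate, duplicate. 96-well: 5 nM, 25 μM, triplicate. AFC fluorescence (ex 400/em 505 nm) at 37 °C, 40 min point. Four-parameter IC50 fit, converted by Cheng–Prusoff.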

[3] = target: T3, circularly permutated caspase-2 (cpCasp2) (Homo sapiens, UniProt P42575); assay: Fluorometric enzyme inhibition assay, cpCasp2
T3 sequence (P42575 1-452): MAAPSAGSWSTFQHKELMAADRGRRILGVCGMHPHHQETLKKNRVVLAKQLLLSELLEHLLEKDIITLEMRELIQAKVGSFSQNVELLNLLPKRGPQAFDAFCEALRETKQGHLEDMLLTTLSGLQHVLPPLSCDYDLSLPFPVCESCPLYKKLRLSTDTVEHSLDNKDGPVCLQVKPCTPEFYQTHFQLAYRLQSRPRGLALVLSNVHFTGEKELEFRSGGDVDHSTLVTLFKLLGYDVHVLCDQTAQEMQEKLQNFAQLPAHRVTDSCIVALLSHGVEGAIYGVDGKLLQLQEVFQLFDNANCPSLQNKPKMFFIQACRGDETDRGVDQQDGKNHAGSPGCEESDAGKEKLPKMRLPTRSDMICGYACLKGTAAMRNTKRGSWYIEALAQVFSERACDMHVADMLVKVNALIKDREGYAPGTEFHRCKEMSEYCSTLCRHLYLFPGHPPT

| SMILES | Ki [1] | Ki [2] | Ki ([2]; SEM) | Ki ([3]; SEM) | Ki [3] |
| --- | --- | --- | --- | --- | --- |
| CC(=O)NCCCC[C@H](NC(=O)[C@@H](NC(C)=O)C(C)C)C(=O)N[C@H](C=O)CC(=O)O [compound 31, (S)-3-{(S)-6-Acetamido-2-[(S)-2-acetamido-3-methylbutanamido]hexanamido}-4-oxobutanoic acid] (Ac-Val-Lys(Ac)-Asp-aldehyde) | 9.55 µM | > 100 µM |  |  |  |
| CC(=O)N[C@H](C(=O)N[C@@H](CC(=O)O)C(=O)N[C@H](C(=O)N[C@@H](C)C(=O)N[C@H](C=O)CC(=O)O)[C@@H](C)O)[C@@H](C)O [compound 55, (4S,7S,10S,13S,16S)-7-(Carboxymethyl)-16-formyl-4,10-bis[(R)-1-hydroxyethyl]-13-methyl-2,5,8,11,14-pentaoxo-3,6,9,12,15-pentaazaoctadecan-18-oic acid] (Ac-TDTAD-aldehyde) | 0.0603 µM |  | 0.0331 µM | 0.0646 µM |  |
| CC(=O)N[C@H](C(=O)N1CCC[C@H]1C(=O)N[C@H](C=O)CC(=O)O)C(C)C [compound 17, (S)-3-[(S)-1-(Acetyl-L-valyl)pyrrolidine-2-carboxamido]-4-oxobutanoic acid] (Ac-Val-Pro-Asp-aldehyde) | 5.75 µM |  |  |  | > 100 µM |
| CC(=O)NCCCC[C@H](NC(=O)[C@@H](NC(=O)[C@@H](NC(C)=O)[C@@H](C)O)C(C)C)C(=O)N[C@H](C=O)CC(=O)O [compound 30, (4S,7S,10S,13S)-10-(4-Acetamidobutyl)-13-formyl-4-[(R)-1-hydroxyethyl]-7-isopropyl-2,5,8,11-tetraoxo-3,6,9,12-tetraazapentadecan-15-oic acid] (Ac-TVK(Ac)D-aldehyde) | 0.224 µM |  | 20 µM | 20.9 µM |  |
